# Measured values from ChEMBL document CHEMBL4689842, “EUbOPEN Chemogenomics Library wave 1” (2021).
# System: U2OS
# Test: Multiplex assay against U2OS
# Assay type: toxicity, cell-based
# Details: human
# Procedure, shortened: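 Compound was added to live cells that had been stained at seeding with Hoechst33342, BioTracker Green Microtubule Cytoskeleton Dye, MitoTracker Red and Annexin V Alexa Fluor 680, and imaging followed on a CQ1 microscope at 37°C and 5% CO2. CellPathfinder machine-learning gating divided cells into Hoechst high-intensity objects or normal cells, normal cells into healthy, pyknosed or fragmented nuclei, and pyknosed cells into mitotic or apoptotic. Tubulin, mitochondrial-mass and membrane-permeability phenotypes are per cents of healthy-nucleus cells.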
# [1] = 12 h, 1 µM, compound concentration 1 uM, replicate 1
# [2] = 12 h, 1 µM, compound concentration 1 uM, replicate 2
# [3] = 12 h, 10 µM, compound concentration 10 uM, replicate 1
# [4] = 12 h, 10 µM, compound concentration 10 uM, replicate 2
# [5] = 24 h, 1 µM, compound concentration 1 uM, replicate 1
# [6] = 24 h, 1 µM, compound concentration 1 uM, replicate 2
# [7] = 24 h, 10 µM, compound concentration 10 uM, replicate 1
# [8] = 24 h, 10 µM, compound concentration 10 uM, replicate 2
# [9] = 48 h, 1 µM, compound concentration 1 uM, replicate 1
# [10] = 48 h, 1 µM, compound concentration 1 uM, replicate 2
# [11] = 48 h, 10 µM, compound concentration 10 uM, replicate 1
# [12] = 48 h, 10 µM, compound concentration 10 uM, replicate 2
smiles,measurement,setting,value
Cc1cc2c(cc1N1C(=O)c3cccc4c(CCCO)ccc(c34)C1=O)n(C)c(=O)n2C,Population Apoptotic (%),[1],50%
same,Population Fragmented Nuclei (%),[1],11%
same,Population Healthy Nuclei (%),[1],82%
same,Population Hoechst High Intensity Objects (%),[1],6%
same,Population Membrane Permeable-Phenotype (%),[1],4%
same,Population Mitochondria Different-Phenotype (%),[1],7%
same,Population Mitotic Cells (%),[1],50%
same,Population Normal (%),[1],93%
same,Population Pyknosed Nuclei (%),[1],5%
same,Population Tubulin-Different-Phenotype (%),[1],6%
same,Total Cell Count,[1],179
same,Population Apoptotic (%),[2],0%
same,Population Fragmented Nuclei (%),[2],6%
same,Population Healthy Nuclei (%),[2],90%
same,Population Hoechst High Intensity Objects (%),[2],8%
same,Population Membrane Permeable-Phenotype (%),[2],1%
same,Population Mitochondria Different-Phenotype (%),[2],22%
same,Population Mitotic Cells (%),[2],100%
same,Population Normal (%),[2],91%
same,Population Pyknosed Nuclei (%),[2],3%
same,Population Tubulin-Different-Phenotype (%),[2],24%
same,Total Cell Count,[2],104
same,Population Apoptotic (%),[3],54%
same,Population Fragmented Nuclei (%),[3],11%
same,Population Healthy Nuclei (%),[3],72%
same,Population Hoechst High Intensity Objects (%),[3],6%
same,Population Membrane Permeable-Phenotype (%),[3],16%
same,Population Mitochondria Different-Phenotype (%),[3],44%
same,Population Mitotic Cells (%),[3],45%
same,Population Normal (%),[3],93%
same,Population Pyknosed Nuclei (%),[3],15%
same,Population Tubulin-Different-Phenotype (%),[3],68%
same,Total Cell Count,[3],166
same,Population Apoptotic (%),[4],37%
same,Population Fragmented Nuclei (%),[4],20%
same,Population Healthy Nuclei (%),[4],63%
same,Population Hoechst High Intensity Objects (%),[4],9%
same,Population Membrane Permeable-Phenotype (%),[4],29%
same,Population Mitochondria Different-Phenotype (%),[4],77%
same,Population Mitotic Cells (%),[4],62%
same,Population Normal (%),[4],90%
same,Population Pyknosed Nuclei (%),[4],16%
same,Population Tubulin-Different-Phenotype (%),[4],96%
same,Total Cell Count,[4],54
same,Population Apoptotic (%),[5],38%
same,Population Fragmented Nuclei (%),[5],11%
same,Population Healthy Nuclei (%),[5],80%
same,Population Hoechst High Intensity Objects (%),[5],3%
same,Population Membrane Permeable-Phenotype (%),[5],5%
same,Population Mitochondria Different-Phenotype (%),[5],18%
same,Population Mitotic Cells (%),[5],61%
same,Population Normal (%),[5],96%
same,Population Pyknosed Nuclei (%),[5],7%
same,Population Tubulin-Different-Phenotype (%),[5],10%
same,Total Cell Count,[5],176
same,Population Apoptotic (%),[6],40%
same,Population Fragmented Nuclei (%),[6],7%
same,Population Healthy Nuclei (%),[6],87%
same,Population Membrane Permeable-Phenotype (%),[6],0%
same,Population Mitochondria Different-Phenotype (%),[6],27%
same,Population Mitotic Cells (%),[6],60%
same,Population Pyknosed Nuclei (%),[6],5%
same,Population Tubulin-Different-Phenotype (%),[6],17%
same,Total Cell Count,[6],96
same,Population Apoptotic (%),[7],59%
same,Population Fragmented Nuclei (%),[7],15%
same,Population Healthy Nuclei (%),[7],70%
same,Population Hoechst High Intensity Objects (%),[7],3%
same,Population Membrane Permeable-Phenotype (%),[7],5%
same,Population Mitochondria Different-Phenotype (%),[7],35%
same,Population Mitotic Cells (%),[7],40%
same,Population Normal (%),[7],96%
same,Population Pyknosed Nuclei (%),[7],14%
same,Population Tubulin-Different-Phenotype (%),[7],38%
same,Total Cell Count,[7],159
same,Population Apoptotic (%),[8],80%
same,Population Fragmented Nuclei (%),[8],18%
same,Population Healthy Nuclei (%),[8],62%
same,Population Hoechst High Intensity Objects (%),[8],11%
same,Population Membrane Permeable-Phenotype (%),[8],41%
same,Population Mitochondria Different-Phenotype (%),[8],76%
same,Population Mitotic Cells (%),[8],20%
same,Population Normal (%),[8],88%
same,Population Pyknosed Nuclei (%),[8],18%
same,Population Tubulin-Different-Phenotype (%),[8],76%
same,Total Cell Count,[8],61
same,Population Apoptotic (%),[9],65%
same,Population Fragmented Nuclei (%),[9],16%
same,Population Healthy Nuclei (%),[9],72%
same,Population Hoechst High Intensity Objects (%),[9],3%
same,Population Membrane Permeable-Phenotype (%),[9],4%
same,Population Mitochondria Different-Phenotype (%),[9],43%
same,Population Mitotic Cells (%),[9],35%
same,Population Normal (%),[9],96%
same,Population Pyknosed Nuclei (%),[9],11%
same,Population Tubulin-Different-Phenotype (%),[9],16%
same,Total Cell Count,[9],187
same,Population Apoptotic (%),[10],66%
same,Population Fragmented Nuclei (%),[10],6%
same,Population Healthy Nuclei (%),[10],90%
same,Population Hoechst High Intensity Objects (%),[10],10%
same,Population Membrane Permeable-Phenotype (%),[10],9%
same,Population Mitochondria Different-Phenotype (%),[10],49%
same,Population Mitotic Cells (%),[10],33%
same,Population Normal (%),[10],89%
same,Population Pyknosed Nuclei (%),[10],3%
same,Population Tubulin-Different-Phenotype (%),[10],28%
same,Total Cell Count,[10],103
same,Population Apoptotic (%),[11],79%
same,Population Fragmented Nuclei (%),[11],20%
same,Population Healthy Nuclei (%),[11],53%
same,Population Hoechst High Intensity Objects (%),[11],1%
same,Population Membrane Permeable-Phenotype (%),[11],12%
same,Population Mitochondria Different-Phenotype (%),[11],32%
same,Population Mitotic Cells (%),[11],20%
same,Population Normal (%),[11],98%
same,Population Pyknosed Nuclei (%),[11],25%
same,Population Tubulin-Different-Phenotype (%),[11],14%
same,Total Cell Count,[11],154
same,Population Apoptotic (%),[12],88%
same,Population Fragmented Nuclei (%),[12],22%
same,Population Healthy Nuclei (%),[12],45%
same,Population Hoechst High Intensity Objects (%),[12],8%
same,Population Membrane Permeable-Phenotype (%),[12],46%
same,Population Mitochondria Different-Phenotype (%),[12],57%
same,Population Mitotic Cells (%),[12],11%
same,Population Normal (%),[12],91%
same,Population Pyknosed Nuclei (%),[12],31%
same,Population Tubulin-Different-Phenotype (%),[12],30%
same,Total Cell Count,[12],62
